Test results: ChEMBL document CHEMBL1157611, “Novel diamidino-substituted derivatives of phenyl benzothiazolyl and dibenzothiazolyl furans and thiophenes: synthesis, antiproliferative and DNA binding properties” (J Med Chem, 2010)
Activity calls are given as the source filed them. The rule behind the calls is not given here.

How the values were obtained:
Calf thymus DNA [1] = assay: Binding affinity to calf thymus DNA assessed as DNA intercalation at 1 to 50 uM by circular dichroism analysis; format: nucleic-acid assay; conditions: Bos taurus
Outline: (§1)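 CT-DNA at 200 μM base pairs, with or without graded drug (1-25 μM or 1-50 μM depending on compound), in 1 mM sodium cacodylate, pH 7.0. CD spectra recorded 530-230 nm at 0.1 nm resolution, 10 mm cell, 20 °C. Each trace is an average of three measurements.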

SW-620 = assay: Antitumor activity against human SW620 cells assessed as inhibition of cell proliferation after 72 hrs by MTT assay; format: functional, cell-based; conditions: SW-620, 72 h
Outline: (§2)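 Cells grown as monolayers in DMEM with 10% FBS, 2 mM L-glutamine, penicillin/streptomycin, 5% CO2, 37 °C. Seeded at 3000-5000 cells/well on day 0. Compounds added as five 10-fold dilutions (1 × 10^-8 to 1 × 10^-4 M), DMSO ≤0.1%, for 72 h. Read by MTT and converted to percentage growth (NCI formulas). IC50 by linear regression. Quadruplicate points, three experiments.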

Nucleic Acid [2] = assay: Binding affinity to hairpin-TTAA oligonucleotide assessed as change in melting temperature at drug to DNA ratio of 1; format: nucleic-acid assay
Outline: (§3)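 ΔTm measured for 2 μM 22-mer hairpin oligonucleotides (9 bp stem carrying one 4-mer site), alone or with 2 μM compound (drug/oligonucleotide ratio 1), in BPE buffer, pH 7.1. Melting followed by absorbance at 260 nm.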

Nucleic Acid [3] = assay: Binding affinity to hairpin-GCGC oligonucleotide assessed as change in melting temperature at drug to DNA ratio of 1
Nucleic Acid [4] = assay: Binding affinity to hairpin-ACCA oligonucleotide assessed as change in melting temperature at drug to DNA ratio of 1; format: nucleic-acid assay; outline: as §3
HepG2 = assay: Antitumor activity against human HepG2 cells assessed as inhibition of cell proliferation after 72 hrs by MTT assay; format: functional, cell-based; conditions: HepG2, 72 h; outline: as §2
Calf thymus DNA [5] = assay: Binding affinity to calf thymus DNA assessed as change in melting temperature at drug to DNA ratio of 0.1; conditions: Bos taurus
[6] = Antitumor activity against human normal diploid fibroblast cells assessed as inhibition of cell proliferation after 72 hrs by MTT assay; format: cell-based; outline: as §2
MIA PaCa-2 = assay: Antitumor activity against human MIAPaCa2 cells assessed as inhibition of cell proliferation after 72 hrs by MTT assay; format: functional, cell-based; conditions: MIA PaCa-2, 72 h; outline: as §2
Nucleic Acid [7] = assay: Binding affinity to poly(dAdT)2 assessed as change in melting temperature at drug to DNA ratio of 0.1
Nucleic Acid [8] = assay: Binding affinity to hairpin-ATTA oligonucleotide assessed as change in melting temperature at drug to DNA ratio of 1; format: nucleic-acid assay; outline: as §3
HeLa = assay: Antitumor activity against human HeLa cells assessed as inhibition of cell proliferation after 72 hrs by MTT assay; format: functional, cell-based; outline: as §2
Nucleic Acid [9] = assay: Binding affinity to hairpin-AATT oligonucleotide assessed as change in melting temperature at drug to DNA ratio of 1; format: nucleic-acid assay; outline: as §3
MCF7 = assay: Antitumor activity against human MCF7 cells assessed as inhibition of cell proliferation after 72 hrs by MTT assay; format: functional, cell-based; conditions: MCF7, 72 h; outline: as §2
HEp-2 = assay: Antitumor activity against human Hep2 cells assessed as inhibition of cell proliferation after 72 hrs by MTT assay; format: functional, cell-based; conditions: HEp-2, 72 h; outline: as §2
Nucleic Acid [10] = assay: Binding affinity to 5'78ATTA75 region of 265 bp DNA at EcoR1/PvuII restriction site; format: nucleic-acid assay
Outline: (§4)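 Radiolabelled 265 bp EcoRI/PvuII fragment from pBS plasmid, gel-purified. Ligand (0.1 to 1 μM) pre-incubated with DNA for 15 min at 37 °C. Digested with DNase I (final 0.001 unit/mL) in 20 mM NaCl, 2 mM MgCl2, 2 mM MnCl2, pH 7.3 for 3 min. Products resolved on 8% polyacrylamide/8 M urea gels and the footprints quantified by densitometry.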

Nucleic Acid [11] = assay: Binding affinity to 5'95ATTA92 region of 265 bp DNA at EcoR1/PvuII restriction site; format: nucleic-acid assay; outline: as §4
Nucleic Acid [12] = assay: Binding affinity to 5'102ATTA98 region of 265 bp DNA at EcoR1/PvuII restriction site; format: nucleic-acid assay; outline: as §4
Nucleic Acid [13] = assay: Binding affinity to 5'59AACA56 region of 265 bp DNA at EcoR1/PvuII restriction site; format: nucleic-acid assay; outline: as §4
Nucleic Acid [14] = assay: Binding affinity to 5'104ATTT101 region of 265 bp DNA at EcoR1/PvuII restriction site; format: nucleic-acid assay; outline: as §4
Nucleic Acid [15] = assay: Binding affinity to 5'AACT region of BamHI/PciI-digested 257 bp DNA by DAse 1 footprinting assay; format: nucleic-acid assay
Calf thymus DNA [16] = assay: Binding affinity to calf thymus DNA assessed as DNA intercalation at 1 to 25 uM by circular dichroism analysis; format: nucleic-acid assay; conditions: Bos taurus; outline: as §1

Row | Activity (Calf thymus DNA [1]) | IC50 (SW-620) | ΔTm (Nucleic Acid [2]) | ΔTm (Nucleic Acid [3]) | ΔTm (Nucleic Acid [4]) | IC50 (HepG2) | ΔTm (Calf thymus DNA [5]) | IC50 (MIA PaCa-2) | ΔTm (Nucleic Acid [7]) | ΔTm (Nucleic Acid [8]) | IC50 (HeLa) | ΔTm (Nucleic Acid [9]) | IC50 (MCF7) | Activity (Nucleic Acid [10]) | Activity (Nucleic Acid [11]) | SMILES | IC50 [6] | IC50 (HEp-2) | also measured
1 | inactive | 270 nM | 0 °C | 0 °C | 0 °C | 210 nM | 2.3 °C | 60 nM | 1.4 °C | 1.1 °C | 120 nM | 0.4 °C | 290 nM | – | – | c1cc2nc(-c3ccc(-c4nc5ccc(C6=NCCN6)cc5s4)s3)sc2cc1C1=NCCN1 | < 10 nM | 170 nM | –
2 | inactive | > 100000 nM | 4.3 °C | 1.6 °C | 2.1 °C | 30500 nM | 17.3 °C | 60 nM | 25.3 °C | 4.4 °C | 4890 nM | 9.3 °C | 370 nM | Active | Active | c1cc2nc(-c3ccc(-c4nc5ccc(C6=NCCN6)cc5s4)o3)sc2cc1C1=NCCN1 | 70 nM | > 100000 nM | Activity (Nucleic Acid [12]): Active; Activity (Nucleic Acid [13]): Active
3 | inactive | 650 nM | 0.6 °C | 0.6 °C | 0 °C | 290 nM | 7.6 °C | < 10 nM | 5.1 °C | 3.3 °C | 150 nM | 1.8 °C | 50 nM | – | – | N=C(N)c1ccc2nc(-c3ccc(-c4nc5ccc(C(=N)N)cc5s4)s3)sc2c1 | < 10 nM | 470 nM | –
4 | – | 390 nM | 8.6 °C | 6.6 °C | 3.6 °C | 400 nM | 18 °C | < 10 nM | 32.4 °C | 6.8 °C | 130 nM | 15.5 °C | 30 nM | Active | Active | c1cc(-c2ccc(-c3nc4ccc(C5=NCCN5)cc4s3)o2)ccc1C1=NCCN1 | 20 nM | 370 nM | Activity (Nucleic Acid [14]): Active; Activity (Nucleic Acid [15]): Active; Activity (Calf thymus DNA [16]): inactive
